Laboratory results reported in publication PMC5312682 (Journal of neurochemistry, 2017).

Assays:
[1] = biological target: CNS-relevant targets, including opioid, adrenergic, nACR, mAChR, and NMDA receptors, neurotransmitter transporters and ion channels; test: Off-target binding, CNS-relevant targets; details: read-out: off-target affinity Ki; most CNS-relevant targets; Supplemental table 2
[2] = tested on: human SK-N-SH neuroblastoma cells; test: Intracellular calcium assay; format: cell-based; details: for calcium response: compound alone
[3] = tested on: transgenic SC_APP C. elegans; test: C. elegans neurotoxicity assay; format: in vivo
PK study in mice = format: in vivo, C57Bl/6J mice; details: mouse; for bioavailability: AUC(0-3h) vs intravenous
[4] = tested on: Thy1-hAPP^Lond/Swe+ mice and WT littermates; test: Sociability / social discrimination test; format: in vivo, mouse; details: for sociability test: preference mouse cup vs empty cup: 10 mg/kg/d SC, after 35 days of dosing
Procedure, shortened: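 APPLond/Swe+ and WT littermates dosed SC daily in late afternoon; on test days, dosing followed testing. Chronic study: 10 mg/kg for 64 days from 4.5 months; sociability measured as exploration of a cup holding a C57Bl/6 mouse vs an empty cup. Dose-response study: 3, 10 or 30 mg/kg from 6.7 months; social discrimination of novel vs familiar mouse after 30 days of dosing, by t-test.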

[5] = tested on: Thy1-hAPP^Lond/Swe+ mice and WT littermates; test: Y-maze test; format: in vivo, mouse
Procedure, shortened: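 Y-maze spontaneous alternation and total arm entries in APPLond/Swe+ and WT littermates dosed SC daily, tested during the active cycle in balanced morning and afternoon sessions. Chronic study: 10 mg/kg, tested after 50 days of dosing. Dose-response study: 3, 10 or 30 mg/kg for 60 days. Alternation was compared with a 50% theoretical mean by one-sample t-test; mean ±SEM.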

[6] = tested on: Thy1-hAPP^Lond/Swe+ mice and WT littermates; test: Morris Water Maze; format: in vivo, mouse
Procedure, shortened: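 Dose-response cohort: APPLond/Swe+ and WT littermates aged 6.7 months, given 3, 10 or 30 mg/kg SC daily for 60 days (n=4–5 per group). MWM started after 35 days of dosing, with hidden-platform learning followed by reversal-learning hidden-platform trials. Mice floating extensively or unable to swim were excluded. Analysis used repeated-measures ANOVA with Dunnett's or one-way ANOVA with Fisher's LSD; mean ±SEM.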

[7] = tested on: Thy1-hAPP^Lond/Swe+ mice and WT littermates; format: in vivo, mouse
Procedure, shortened: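 APPLond/Swe+ and WT littermates, single-housed on a reverse light cycle, balanced for body weight and pre-dose locomotor activity. Dosing was 10 mg/kg SC once daily in late afternoon for 64 days, started at 4.5 months of age. Activity chamber was run first in the behavioural battery, during the active cycle. After behavioural testing, blood and organs were collected at sacrifice for blood chemistry and histopathology.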

Aβ = Aβ pathology; format: in vivo, mouse; details: APP^Lond/Swe+ mice, 10 mg/kg/d chronic
Procedure, shortened: (§1)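 After behavioural testing at the end of chronic daily SC dosing, APPLond/Swe+ and WT mice were perfused with PBS and brains collected. Brains were bisected sagittally: one half was frozen at −80°C, and the other was fixed overnight in 4% formalin, then kept at 4°C in 30% sucrose until processing.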

synaptophysin, iba1 = test: Synaptophysin and iba1 immunohistochemistry in brain; format: in vivo, mouse
Procedure, shortened: as §1

IL1β = test: qRT-PCR of inflammatory markers in cortical tissue; format: in vivo, mouse; details: APP^Lond/Swe+ mice, dose-response cohort
Sig2R = details: read-out: Ki Sig2R; ref Sahn et al. 2016; cited from earlier work
microglia = details: induced by fragments of amyloid beta; ref Behensky et al. 2013; cited from earlier work
[8] = tested on: neural progenitor cells derived from adult rat brain; details: ref Liu et al. 2009; cited from earlier work

CN1CCN(c2ccc3c(c2)[C@H]2C[C@@H]3CCN2C(=O)OCc2ccccc2)CC1 [SAS-0132]
Ki [1]: 500 to 10000 nM
effects on intracellular Ca2+ compared with DKR-1051 ([2]; 100 µM): weaker than the effects of DKR-1051
effect on calcium response induced by DKR-1051 (100 µM) ([2]; SAS-0132 applied before DKR-1051, lower concentrations (0.1-30 µM)): significantly attenuated the DKR-0151-induced calcium response
calcium response ([2]; 100 µM): significant increases in intracellular Ca^2+
calcium response ([2]; concentrations up to 30 µM): fails to produce a significant calcium response
neurodegeneration of VC4 and VC5 neurons vs vehicle ([3]; 200 µM, 5-day treatment, day 5 of adulthood, SC_APP worms, p < 0.01): decreased neurodegeneration
neuroprotection in animals with vem-1 (PGRMC1) knocked-down by RNAi ([3]; 200 µM, SC_APP worms, vem-1 RNAi co-treatment): provided no further neuroprotection
functional classification at Sig2R/PGRMC1 ([3]; from C. elegans data compared with vem-1 null mutations): Sig2R/PGRMC1 antagonists
plasma levels (PK study in mice; 10 mg/kg IV, SC and PO, up to 3 h post-administration): Detectable levels
bioavailability (PK study in mice; 10 mg/kg oral): 7%
brain concentration (PK study in mice; 10 mg/kg subcutaneous, 3 h post-administration): 3.8 µM
bioavailability (PK study in mice; 10 mg/kg subcutaneous): 45%
concentration in brain homogenates (PK study in mice; 24 h after single 10 mg/kg subcutaneous injection): 1.6 ng/g
sociability test: preference mouse cup vs empty cup ([4]; APP^Lond/Swe+ mice, p < 0.05): showed a distinct preference for the cup containing a mouse over the empty cup
sociability test: preference mouse cup vs empty cup ([4]; WT mice): not significantly altered
sociability ([4]; dose-response study, 30 mg/kg): did not impair sociability
social discrimination: novel vs familiar mouse ([4]; dose-response study, APP^Lond/Swe+ mice, 3 mg/kg): showed a significant preference for a novel mouse over a familiar one
Y-maze total arm entries ([5]; WT and APP^Lond/Swe+ mice, 10 mg/kg/d, chronic daily dosing study): not different among the four groups
Y-maze spontaneous alternation ([5]; dose-response study, WT and APP^Lond/Swe+ mice, 30 mg/kg): showed impaired spontaneous alternation behavior
Y-maze spontaneous alternation ([5]; dose-response study, WT mice, 30 mg/kg): showed impaired alternation behavior
Y-maze spontaneous alternation ([5]; dose-response study, WT mice, 3 and 10 mg/kg): did not affect their performance
Y-maze total arm entries ([5]; dose-response study, all groups): not different among groups
MWM hidden platform learning phase ([6]; APP^Lond/Swe+ mice): had no effect on the cognitive functions
MWM reversal learning trials ([6]; APP^Lond/Swe+ mice): no significant effects of SAS-0132 treatment
MWM reversal learning probe trial: target quadrant preference ([6]; APP^Lond/Swe+ mice, 10 mg/kg): showed target quadrant preference
MWM reversal learning: escape latency vs vehicle ([6]; APP^Lond/Swe+ mice, 3 and 10 mg/kg): non-significant decreased escape latency
MWM probe trial: target quadrant preference ([6]; WT mice, 3 mg/kg): showed a clear preference for the target quadrant
MWM reversal probe trial: target quadrant preference ([6]; WT mice, 3 mg/kg): all WT groups showed target quadrant preference with the exception of the 3 mg/kg dose group
MWM hidden platform learning: escape latency ([6]; WT mice, 3 and 30 mg/kg, started after 35 days of dosing): found the escape platform faster than the vehicle-treated WT mice
MWM reversal learning day 2: escape latency ([6]; WT mice, 10 and 30 mg/kg): found the escape platform faster than WT mice treated with vehicle
MWM reversal learning probe trial: target quadrant preference ([6]; WT mice, 10 and 30 mg/kg): demonstrated recall and showed target quadrant preference
blood chemistry and histopathology ([7]; WT mice, 10 mg/kg/d for 64 days, Supplemental tables 3-4): no signs of SAS- 0132 induced toxicity
locomotor activity in activity chamber vs vehicle ([7]; after 24 days of treatment): not significantly different
general health of treated animals ([7]; both chronic daily dosing studies, 3-30 mg/kg/d, 60-64 days): remained healthy and exhibited no detectable abnormalities
intracellular Aβ immunoreactivity (cortex, hippocampus, amygdala) (Aβ): does not affect levels of intracellular Aβ
soluble and insoluble Aβ40 and Aβ42 (ELISA) vs vehicle (Aβ): no significant difference
synaptophysin immunoreactivity, CA3 (synapse loss) (synaptophysin, iba1; APP^Lond/Swe+ mice, 10 mg/kg/d chronic): did not alter the extent of synapse loss
iba1 immunoreactivity (synaptophysin, iba1; WT or APP^Lond/Swe+ mice, chronic daily dosing study): no drug-related effects
IL1β mRNA expression (IL1β): decreased the expression of the inflammatory cytokine IL1β
Ki (Sig2R): 90 nM

CCOc1ccc2nc(SCCN3CCOCC3)[nH]c2c1 [afobazole]
neurotoxic microglia stimulation and apoptosis (microglia): reduces neurotoxic microglia stimulation and apoptosis

CC(=O)[C@H]1CC[C@H]2[C@@H]3CCC4=CC(=O)CC[C@]4(C)[C@H]3CC[C@]12C [progesterone]
neurogenic and neuroprotective effects [8]: exerts neurogenic and neuroprotective effects
